Measured values from ChEMBL document CHEMBL4177644, “Design, synthesis and biological activity of 3-pyrazine-2-yl-oxazolidin-2-ones as novel, potent and selective inhibitors of mutant isocitrate dehydrogenase 1” (Bioorg Med Chem, 2017).

What was measured:
[1] = test system: Isocitrate dehydrogenase [NADP] cytoplasmic (Homo sapiens), O75874 [R132C]; assay: Inhibition of IDH1 R132C mutant (unknown origin) expressed in HEK293T cells assessed as reduction in D-2-HG levels at 50 uM after 72 hrs relative to control; values are per cent of control
Sequence of Isocitrate dehydrogenase [NADP] cytoplasmic (Homo sapiens), O75874 [R132C] (O75874 whole entry R132C): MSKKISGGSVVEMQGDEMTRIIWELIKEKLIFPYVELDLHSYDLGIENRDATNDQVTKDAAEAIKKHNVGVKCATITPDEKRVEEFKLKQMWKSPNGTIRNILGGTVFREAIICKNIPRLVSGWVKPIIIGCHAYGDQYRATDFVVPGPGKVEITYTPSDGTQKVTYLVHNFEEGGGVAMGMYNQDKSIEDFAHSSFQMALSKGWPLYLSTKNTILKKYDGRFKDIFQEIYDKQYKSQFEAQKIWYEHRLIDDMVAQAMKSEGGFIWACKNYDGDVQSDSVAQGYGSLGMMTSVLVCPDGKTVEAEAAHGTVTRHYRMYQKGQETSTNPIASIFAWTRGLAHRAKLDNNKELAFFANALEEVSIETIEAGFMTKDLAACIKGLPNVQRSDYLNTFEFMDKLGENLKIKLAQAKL

[2] = test system: Isocitrate dehydrogenase [NADP] cytoplasmic (Homo sapiens), O75874 [R132H]; assay: Inhibition of IDH1 R132H mutant (unknown origin) expressed in HEK293T cells assessed as reduction in D-2-HG levels at 50 uM after 72 hrs relative to control; values are per cent of control
Sequence of Isocitrate dehydrogenase [NADP] cytoplasmic (Homo sapiens), O75874 [R132H] (O75874 whole entry R132H): as the sequence (O75874 whole entry R132C) above, with C132H counted along it

[3] = test system: HEK-293T; assay: Cytotoxicity against HEK293T cells harboring WT-IDH1 at 10 uM after 72 hrs by CellTiter-Glo assay; type: cell-based; settings: human
Method in brief: (§1)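 HEK-293T cells stably carrying IDH1 wild-type (pMXs-IDH1wt-IRES-BsdR, blasticidin-selected), 10 000 cells per well in DMEM with 10% FCS, 37 °C, 5% CO2. Compound added at the stated concentration for 72 h. Viability read by CellTiter-Glo luminescence.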

[4] = test system: Isocitrate dehydrogenase [NADP] cytoplasmic (Homo sapiens), O75874 [R132H]; assay: Inhibition of IDH1 R132H mutant (unknown origin) expressed in HEK293T cells assessed as reduction in D-2-HG levels at 10 uM after 72 hrs relative to control; values are per cent of control
[5] = test system: Isocitrate dehydrogenase [NADP] cytoplasmic (Homo sapiens), O75874 [R132C]; assay: Inhibition of IDH1 R132C mutant (unknown origin) expressed in HEK293T cells assessed as reduction in D-2-HG levels at 10 uM after 72 hrs relative to control; values are per cent of control
[6] = test system: HEK-293T; assay: Cytotoxicity against HEK293T cells harboring WT-IDH1 at 50 uM after 72 hrs by CellTiter-Glo assay; type: cell-based; settings: human
Method in brief: as §1

[7] = Cytotoxicity against HEK293T cells harboring WT-IDH1 assessed as cell survival at 50 uM after 72 hrs by CellTiter-Glo assay relative to control; type: cell-based, HEK-293T; settings: human, read-out: Survival
Method in brief: (§2)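 HEK293 cells stably expressing wild-type IDH1 (cDNA in pMXs-GW-IRES-BsdR, transfected with FuGene HD, selected with blasticidin S), grown in DMEM with 10% fetal calf serum and 1% penicillin/streptomycin at 37 °C, 5% CO2. Seeded at 10 000 cells/well in 96-well plates, treated with compound for 72 h; viability read by CellTiter-Glo luminescence.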

[8] = Cytotoxicity against HEK293T cells harboring WT-IDH1 assessed as cell survival at 10 uM after 72 hrs by CellTiter-Glo assay relative to control; type: cell-based, HEK-293T; settings: human, read-out: Survival
Method in brief: as §2

[9] = Permeability of compound at 25 ug/ml after 18 hrs by PAMPA-BBB assay; type: ADME; settings: read-out: Peff
Method in brief: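 PAMPA-BBB with porcine polar brain lipid (20 mg/mL, 4 µL per filter). DMSO stock 5 mg/ml diluted in PBS to 25 ug/ml final, 300 uL in donor, 150 µL PBS in acceptor. Sandwich left 18 h at room temperature. Acceptor and reference concentrations read by UV plate reader, Pe calculated by formula. Mean ± SD of three independent experiments.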

CC(C)[C@H]1COC(=O)N1c1ccnc(N[C@@H](C)c2ccc(-c3ccccn3)cc2)n1
residual activity [1]: 29.7%
residual activity [2]: 24.7%
Activity [3]: Non-Toxic
residual activity [4]: 33.9%

COc1cccc(-c2ccc([C@H](C)Nc3cncc(N4C(=O)OC[C@@H]4C(C)C)n3)cc2)c1
residual activity [1]: 41.7%
residual activity [2]: 33.9%
Activity [3]: Non-Toxic
residual activity [4]: 59.8%
residual activity [5]: 86%

CC(C)[C@H]1COC(=O)N1c1cncc(N[C@@H](C)c2ccc(-c3ccc(C(F)(F)F)cc3)cc2)n1
residual activity [1]: 27.4%
residual activity [2]: 30.7%
Activity [3]: Non-Toxic
residual activity [4]: 28%
residual activity [5]: 39.9%
Activity [6]: Toxic

Cc1ccc(-c2ccc([C@H](C)Nc3cncc(N4C(=O)OC[C@@H]4C(C)C)n3)cc2)cc1
residual activity [1]: 54.8%
residual activity [2]: 38.7%
Activity [3]: Non-Toxic
residual activity [4]: 70.5%
residual activity [5]: 74.9%

Cc1noc(C)c1-c1ccc([C@H](C)Nc2cncc(N3C(=O)OC[C@@H]3C(C)C)n2)cc1
residual activity [1]: 30.2%
residual activity [2]: 21.5%
Activity [3]: Non-Toxic
residual activity [4]: 47.9%
residual activity [5]: 54.1%
Activity [6]: Toxic

CC(C)[C@H]1COC(=O)N1c1cncc(N[C@@H](C)c2ccc(-c3ccc(F)cc3)cc2)n1
residual activity [1]: 51.3%
residual activity [2]: 33%
Activity [3]: Non-Toxic
residual activity [4]: 34.3%
residual activity [5]: 39%
Activity [6]: Toxic

CC(C)[C@H]1COC(=O)N1c1cncc(N[C@@H](C)c2ccc(-c3cccc(F)c3)cc2)n1
residual activity [1]: 50.6%
residual activity [2]: 34.7%
Activity [3]: Non-Toxic
residual activity [4]: 97.2%
residual activity [5]: 116%

Cc1ccccc1-c1ccc([C@H](C)Nc2cncc(N3C(=O)OC[C@@H]3C(C)C)n2)cc1
residual activity [1]: 29.1%
residual activity [2]: 28.3%
Activity [3]: Non-Toxic
residual activity [4]: 39.2%
residual activity [5]: 44.6%

COc1ccccc1-c1ccc([C@H](C)Nc2cncc(N3C(=O)OC[C@@H]3C(C)C)n2)cc1
residual activity [1]: 28.2%
viability at 72 h, 50 µM [7]: 74.5%
residual activity [2]: 24.6%
Activity [3]: Non-Toxic
residual activity [4]: 31.9%
viability at 72 h, 10 µM [8]: 89.8%
residual activity [5]: 40.6%
Papp at 18 h, 25 ug/ml [9]: 6.65 ×10⁻⁶ cm/s

CNCCCN1c2ccccc2CCc2ccccc21 [DESIPRAMINE]
Papp at 18 h, 25 ug/ml [9]: 8.82 ×10⁻⁶ cm/s

CC(C)[C@H]1COC(=O)N1c1cncc(N[C@@H](C)c2ccc(-c3ccccc3F)cc2)n1
residual activity [1]: 44.1%
residual activity [2]: 28%
Activity [3]: Non-Toxic
residual activity [4]: 78.4%
residual activity [5]: 89.9%

Cc1cccc(-c2ccc([C@H](C)Nc3cncc(N4C(=O)OC[C@@H]4C(C)C)n3)cc2)c1
residual activity [1]: 29.7%
residual activity [2]: 28.5%
Activity [3]: Non-Toxic
residual activity [4]: 49.7%
residual activity [5]: 51.1%

CC(C)[C@H]1COC(=O)N1c1cncc(N[C@@H](C)c2ccc(-c3ccccc3)cc2)n1
residual activity [1]: 108%
residual activity [2]: 38.8%
Activity [3]: Non-Toxic
residual activity [4]: 50%
residual activity [5]: 50.4%

COc1ccc(-c2ccc([C@H](C)Nc3cncc(N4C(=O)OC[C@@H]4C(C)C)n3)cc2)cc1
residual activity [1]: 51.7%
residual activity [2]: 31.9%
Activity [3]: Non-Toxic
residual activity [4]: 47.7%
residual activity [5]: 51.3%

CC(C)[C@H]1COC(=O)N1c1cncc(N[C@@H](C)c2ccc(-c3ccc4ccccc4c3)cc2)n1
residual activity [1]: 73.9%
residual activity [2]: 39.5%
Activity [3]: Non-Toxic
residual activity [4]: 85.4%
residual activity [5]: 71.3%
